Source: PubChem BioAssay (The Scripps Research Institute Molecular Screening Center)
This is a sample that favours compounds with a hit; in the whole collection about 2.5% have one here.
HTRA1 inh – blocks human HTRA1 serine peptidase; inhibition, % at 5.96 µM; AID 504803; hit rate 0.5% among 340,000; recombinant HTRA1, FP-rhodamine activity-based probe, fluorescence polarization; in the data active = inhibition above about 36%
TCR-CD3 inh – inhibitors of human TCR-CD3 interaction; inhibition, % at 9.4 µM; hit rate 0.37% among 360,000; TAMRA-labeled TCR probe fluorescence, biochemical; AID 651800; in the data active = inhibition above about 19%;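 note: recombinant mutant TCR 2C K166C tagged with TAMRA read by polarization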
PRMT1 inh – inhibitors of human PRMT1; Q99873; recombinant PRMT1, activity-based probe fluorescence polarization; inhibition, % at 2.79 µM; hit rate 1.3% among 370,000;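 active = inhibition above about 21% made by adding two undisclosed values, limit read from the data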
ABHD4 inh – ABHD4 (mouse) inhibition, primary FP screen; Q8VD66; purified mABHD4, FP-Rh probe fluorescence polarization; inhibition, % at 8.92 µM; hit rate 0.54% among 370,000; AID 720543;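 active = inhibition exceeding the mean over every tested compound plus 3 SD, cut at about 30% in these data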
Target sequence (Q8VD66 whole entry, looked up): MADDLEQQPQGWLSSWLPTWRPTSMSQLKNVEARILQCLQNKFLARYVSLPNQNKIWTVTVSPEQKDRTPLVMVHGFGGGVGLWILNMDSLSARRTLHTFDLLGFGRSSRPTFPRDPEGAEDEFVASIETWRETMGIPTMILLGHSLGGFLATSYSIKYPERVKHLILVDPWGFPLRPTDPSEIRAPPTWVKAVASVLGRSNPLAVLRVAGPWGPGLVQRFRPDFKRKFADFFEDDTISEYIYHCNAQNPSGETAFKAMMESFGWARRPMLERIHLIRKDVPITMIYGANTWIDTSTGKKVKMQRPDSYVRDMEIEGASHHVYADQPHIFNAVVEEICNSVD
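Test system: mABHD4 protein | Buffer or medium: HEPES pH 7.0 buffer, 150 mM NaCl, 0.01% Pluronic F-127 | Probe or stimulus: FP-Rh fluorescent activity-based probe, added after compound pre-incubation | Timing: Pre-incubation 45 min, probe exposure 60 min, at 25 °C | Technique: Fluorescence polarization, excitation 525 nm, emission 598 nm, BODIPY TMR filters | Repeats: Single well per compound (singlicate)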
SIAE primary – human SIAE inhibition, primary screen. AID 1053197. inhibition, % at 9.66 µM. Q9HAT2. hit rate 0.69% among 370,000. SIAE FP-Rh probe binding, fluorescence polarization;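 active = inhibition above a cutoff: mean of compounds within the control limits plus 3 SD of those, cut at about 17% in these data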
PRMT1 confirm – confirmation of human PRMT1 inhibitors. recombinant His-PRMT1, activity-based probe fluorescence polarization. inhibition, % at 2.79 µM. shares compounds with PRMT1 inh. hit rate 42% among 3,300. AID 687036;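 active = mean inhibition across replicates above the hit cutoff derived for the earlier primary screen, cut at about 22% in these data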
Numbers stand for hits; – = inactive; · = not tested or not shown.

SMILES	HTRA1 inh	TCR-CD3 inh	PRMT1 inh	ABHD4 inh	SIAE primary	PRMT1 confirm
Oc1cccc(NC(=S)Nc2ccc(SC(F)F)cc2)c1	–	–	–	–	–	·
Cc1cc2c(cc1C)/C(=C\C(N)=O)NC(C)(C)C2	–	–	26	–	–	34
O=C(Nc1ccccc1Cl)c1cc(C2CCCN(C(=O)c3ccccc3)C2)on1 (stereo not given)	·	–	–	–	–	·
Clc1ccc(Cl)c(-c2nn3c(COc4ccccc4)nnc3s2)c1	–	–	28	–	–	–
COC(=O)C1=C(CCc2ccccc2)NC(=O)NC1c1ccc([N+](=O)[O-])cc1 (stereo not given)	–	–	–	–	–	·
O=C(Nc1nc(-c2ccco2)c(-c2ccco2)s1)c1ccc(F)cc1F	–	–	34	–	–	–
NC(=O)CCC(NC(=O)c1ccc(Cl)cc1)C(=O)O (stereo not given)	–	–	52	–	–	–
CC1=C(C(=O)OC2CCCCC2)C(c2ccc(C)o2)C2=C(CCCC2=O)N1 (stereo not given)	–	–	–	–	–	·
COc1ccc(C(c2nnnn2C(C)(C)C)N2CCN(C/C=C/c3ccccc3)CC2)cc1 (stereo not given)	·	–	35	–	–	–
COc1cccc(NC(=O)CCC(=O)Nc2cccc(OC)c2)c1	–	–	–	–	–	·
Nc1nc2ccc(S(=O)(=O)N3CCCCC3)cc2s1	–	–	30	–	–	73
Cc1ccccc1-n1ncc2c1CC(C)(C)CC2NC(=O)CCN1CCCCC1=O (stereo not given)	–	–	–	–	–	·
COc1ccc(N2CSC3=C(C#N)C(c4cc(OC)c(OC)cc4OC)CC(=O)N3C2)c(OC)c1 (stereo not given)	–	–	39.4	–	–	62.9
S=c1[nH]c(-c2ccccc2)cn1/N=C/c1cccc2ccccc12	–	–	–	–	–	·
S=c1nc(-c2ccc(Cl)cc2)[nH][nH]1	–	–	–	–	–	·
Oc1ccc(N2CCN(Cc3ccc(OCCCN4CCCCC4)cc3)CC2)cc1	–	–	28	–	–	–
CN(CCO)c1cc(Sc2nc3ccccc3s2)c2nonc2c1[N+](=O)[O-]	–	–	90.2	–	–	88.6
COc1ccc(-c2cnnc(N/N=C/c3ccc(O)cc3)n2)cc1	–	–	–	–	–	·
COc1cccc(-c2nc(SC)nc3sc(C(=O)NC(C)(C)C)c(N)c23)c1	–	–	25.4	–	–	–
CC(Sc1nnc(C(C)Oc2ccc(F)cc2)o1)C(=O)NCc1ccc2c(c1)OCO2 (stereo not given)	–	–	–	–	–	·
COC(=O)[C@]12C[C@H](CC(=O)NCCc3ccccc3OC)C(=O)N(Cc3ccccc3)C1=C[C@H](COCc1ccccc1)O[C@@H]2C	·	·	–	–	–	·
Oc1ccc2ccccc2c1C=Nn1c(-c2n[nH]c3c2CCC3)n[nH]c1=S	·	·	32.3	–	–	–
CN1CCN(c2ccc(CNC(=O)C3(C)Cc4c(-c5ccccc5)ccnc4O3)cc2)CC1 (stereo not given)	·	–	–	–	–	·
Cc1ccc(/C(C#N)=C\c2ccc(N3CCOCC3)o2)cc1	–	–	27	–	–	–
O=C(NCCCN1CCCC1=O)c1ccc2c(c1)NC(=O)c1ccccc1S2	–	–	–	–	–	·
SMILES	HTRA1 inh	TCR-CD3 inh	PRMT1 inh	ABHD4 inh	SIAE primary	PRMT1 confirm
CCCOC(=O)c1c(NC(=O)CCC(=O)O)sc2c1CCCCC2	–	–	–	–	–	·
CC(=O)NNC(=S)NC(=O)c1cccc([N+](=O)[O-])c1	–	–	48	–	–	–
CCCCCn1c(=O)c(C(=O)c2ccccc2)nc2ccccc21	–	–	–	–	–	·
CCCOc1ccc(-c2nc(=S)[nH][nH]2)cc1	–	–	46	–	–	–
COc1cccc(/C=C2\SC(=S)N(NC(=O)c3ccncc3)C2=O)c1	–	–	37	–	–	–
COc1ccc(N2C(=O)CC(N3CCC(O)(c4ccc(Cl)cc4)CC3)C2=O)cc1 (stereo not given)	–	–	76.9	–	–	–
COC(=O)N/N=C/c1ccc(-c2ccc(Cl)cc2Cl)o1	–	–	–	–	–	·
S=C1NC2=C(CCCC2=C2SCCCS2)C(c2ccccc2)N1 (stereo not given)	–	–	35	–	–	–
O=C(NN=C1CCN(Cc2ccccc2)CC1)c1ccccc1	–	–	–	–	–	·
COC(=O)/C(C#N)=C/c1c(N2CCN(c3ccccc3)CC2)nc2c(C)cccn2c1=O	–	–	26	–	–	–
O=C(CC(SCCO)c1ccc2c(c1)OCO2)c1cccs1 (stereo not given)	–	–	30	–	–	32
CCCn1c(NC(=O)c2ccccc2)nc(Cc2ccccc2)c1-c1ccc(OC)cc1	·	·	–	–	–	·
NC(=O)c1c(NC(=O)C2CCCO2)sc2c1CCCCC2 (stereo not given)	–	–	28.4	–	–	–
O=C1c2ccccc2[C@@H]2Cc3csc[n+]3[C@H]12	·	–	85	–	–	83
COc1ccc(-c2sc3ccc(OC)cc3c2C#CCCO)cc1	–	·	·	·	·	·
CCC(CC)c1nnc(NC(=O)CCNC(=O)c2ccccc2Cl)s1	–	–	–	–	–	·
COCc1cc(N2CCN(C(=O)OC(C)(C)C)C[C@H]2C)ccc1N1CC[C@@H](O)C1	·	–	66	–	–	–
CCC(O)c1cnc(OCc2ccccc2)nc1OCc1ccccc1 (stereo not given)	–	–	–	–	–	·
CCn1nc(C)cc1-c1nnc(Sc2ncc([N+](=O)[O-])s2)n1C	–	–	55	–	–	63
O=C1CC(N2CCC(c3nc4ccccc4o3)CC2)C(=O)N1Cc1cccs1 (stereo not given)	–	–	47	–	–	–
CC(C)NC(=O)Nc1ccc2c(c1)C(=O)N([C@H](C)CO)C[C@H](C)[C@@H](CN(C)S(=O)(=O)c1ccccc1)O2	–	–	–	–	–	·
CCCCOCCCNC(=O)C[C@H]1C[C@@]2(C(=O)OC)C(=C[C@H](C3CCCC3)O[C@@H]2C)N(Cc2cccc3ccccc23)C1=O	·	·	–	–	–	·
COc1ccc(C2=NN(C(=O)COC(=O)c3ccc(S(C)(=O)=O)c([N+](=O)[O-])c3)C(c3ccco3)C2)cc1 (stereo not given)	–	–	41	–	–	–
CCOC(=O)CNC(c1ccccc1)c1cc(Br)ccc1NC(=O)CCN1CCOCC1 (stereo not given)	–	–	37	–	–	–
CCN=C1SC(CC(=O)NCCc2ccc(OC)cc2)C(=O)N1CC (stereo not given)	–	–	31.2	–	–	–
Cc1ccc(/C=N/N2CCN(Cc3cccc4ccccc34)CC2)o1	–	–	26.2	–	–	–
C#CCNC(=O)C[C@H]1C[C@@]2(C(=O)OC)C(=C[C@H](C(C)(C)C)O[C@@H]2C)N(Cc2ccc(Cl)cc2Cl)C1=O	·	·	–	–	–	·
